Assay results published in ChEMBL document CHEMBL1138354, “2-(2'-((dimethylamino)methyl)-4'-(fluoroalkoxy)-phenylthio)benzenamine derivatives as serotonin transporter imaging agents” (J Med Chem, 2007).

Legend:
[1] = tested on: Nucleic Acid; test: Ratio of drug level in striatum to cerebellum in rat assessed as radioactivity after 2 mins; type: ADME, tissue-based; conditions: in vivo
[2] = tested on: Blood; test: Biodistribution in iv dosed rat blood after 60 mins; type: ADME, organism-based; conditions: in vivo, 1 h
In short: (§1)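 [18F]-labeled tracer was given to rats under isoflurane anesthesia: 0.2 ml sterile water with 1 mg/mL BSA and 10–100 μCi, into the femoral vein. Three rats per group. Animals were killed by cervical dislocation under anesthesia at the stated time. Organs were removed, weighed and counted. Uptake was calculated as percent dose against a 1% aliquot of the injected dose counted alongside.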

[3] = tested on: Spleen; test: Biodistribution in iv dosed rat spleen after 30 mins; type: ADME, organism-based; conditions: in vivo, 0.5 h
In short: (§2)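 Rats, 3 per group, under isoflurane. ¹⁸F tracer (10–100 μCi) in 0.2 ml sterile water with 1 mg/mL BSA injected into the femoral vein. Killed by cervical dislocation under anesthesia at the stated time. Organs removed, weighed and counted. % dose/organ calculated against counts of a 1% diluted aliquot of the injected dose.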

[4] = tested on: Muscle tissue; test: Biodistribution in iv dosed rat muscle after 120 mins; type: ADME, organism-based; conditions: in vivo, 2 h; in short: as §1
[5] = tested on: Heart; test: Biodistribution in iv dosed rat heart after 30 mins; type: ADME, organism-based; conditions: in vivo, 0.5 h; in short: as §1
[6] = tested on: Striatum; test: Biodistribution in iv dosed rat striatum assessed as radioactivity after 30 mins; type: ADME, organism-based; conditions: in vivo, 0.5 h
[7] = tested on: Striatum; test: Biodistribution in iv dosed rat striatum assessed as radioactivity after 2 mins; type: ADME, organism-based; conditions: in vivo
[8] = tested on: Kidney; test: Biodistribution in iv dosed rat kidney after 60 mins; type: ADME, organism-based; conditions: in vivo, 1 h; in short: as §1
[9] = tested on: Heart; test: Biodistribution in iv dosed rat heart after 2 mins; type: ADME, organism-based; conditions: in vivo; in short: as §1
[10] = tested on: Liver; test: Biodistribution in iv dosed rat liver after 60 mins; type: ADME, organism-based; conditions: in vivo, 1 h; in short: as §1
[11] = tested on: Nucleic Acid; test: Ratio of drug level in hypothalamus to cerebellum in rat after 2 mins; type: ADME, tissue-based; conditions: in vivo
[12] = tested on: Muscle tissue; test: Biodistribution in iv dosed rat muscle after 240 mins; type: ADME, organism-based; conditions: in vivo, 4 h; in short: as §1
[13] = tested on: Brain; test: Biodistribution in iv dosed rat brain after 30 mins; type: ADME, organism-based; conditions: in vivo, 0.5 h; in short: as §1
[14] = tested on: Lung; test: Biodistribution in iv dosed rat lungs after 240 mins; type: ADME, organism-based; conditions: in vivo, 4 h; in short: as §1
[15] = tested on: Heart; test: Biodistribution in iv dosed rat heart after 120 mins; type: ADME, organism-based; conditions: in vivo, 2 h; in short: as §1
[16] = tested on: Bone; test: Biodistribution in iv dosed rat bone after 2 mins; type: ADME, organism-based, Bone element; conditions: in vivo; in short: as §1
[17] = tested on: Muscle tissue; test: Biodistribution in iv dosed rat muscle after 60 mins; type: ADME, organism-based; conditions: in vivo, 1 h; in short: as §1
[18] = tested on: Bone; test: Biodistribution in iv dosed rat bone after 240 mins; type: ADME, organism-based, Bone element; conditions: in vivo, 4 h; in short: as §1
[19] = tested on: Nucleic Acid; test: Ratio of drug level in striatum to cerebellum in rat assessed as radioactivity after 120 mins; type: ADME, tissue-based; conditions: in vivo, 2 h
In short: (§3)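 Groups of three normal rats under isoflurane received the [18F] tracer (10–100 μCi in 0.2 ml sterile water containing 1 mg/mL BSA) into the femoral vein. They were killed by cervical dislocation under anesthesia at the stated time. Cortex, striatum, hippocampus, hypothalamus and cerebellum were dissected, weighed and gamma-counted. %dose/g was set against a 100-fold diluted dose aliquot, and each region was divided by cerebellum.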

[20] = tested on: Nucleic Acid; test: Ratio of drug level in hippocampus to cerebellum in rat assessed as radioactivity after 120 mins; type: ADME, tissue-based; conditions: in vivo, 2 h; in short: as §3
[21] = tested on: Striatum; test: Biodistribution in iv dosed rat striatum assessed as radioactivity after 240 mins; type: ADME, organism-based; conditions: in vivo, 4 h
[22] = Partition coefficient, log P at pH 7.4; type: physicochemical; conditions: octanol/water
[23] = tested on: Nucleic Acid; test: Ratio of drug level in cortex to cerebellum in rat assessed as radioactivity after 2 mins; type: ADME, tissue-based; conditions: in vivo
[24] = tested on: Blood; test: Biodistribution in iv dosed rat blood after 240 mins; type: ADME, organism-based; conditions: in vivo, 4 h; in short: as §1
[25] = tested on: Nucleic Acid; test: Ratio of drug level in striatum to cerebellum in rat assessed as radioactivity after 30 mins; type: ADME, tissue-based; conditions: in vivo, 0.5 h; in short: as §3
[26] = tested on: Liver; test: Biodistribution in iv dosed rat liver after 240 mins; type: ADME, organism-based; conditions: in vivo, 4 h; in short: as §1
[27] = tested on: Nucleic Acid; test: Ratio of drug level in hippocampus to cerebellum in rat assessed as radioactivity after 60 mins; type: ADME, tissue-based; conditions: in vivo, 1 h
[28] = tested on: Zone of skin; test: Biodistribution in iv dosed rat skin after 120 mins; type: ADME, organism-based; conditions: in vivo, 2 h; in short: as §2
[29] = tested on: Spleen; test: Biodistribution in iv dosed rat spleen after 60 mins; type: ADME, organism-based; conditions: in vivo, 1 h
[30] = tested on: Muscle tissue; test: Biodistribution in iv dosed rat muscle after 2 mins; type: ADME, organism-based; conditions: in vivo; in short: as §1
[31] = tested on: Zone of skin; test: Biodistribution in iv dosed rat skin after 60 mins; type: ADME, organism-based; conditions: in vivo, 1 h
[32] = tested on: Nucleic Acid; test: Ratio of drug level in striatum to cerebellum in rat assessed as radioactivity after 240 mins; type: ADME, tissue-based; conditions: in vivo, 4 h

- Ratio [1]: 1.22
- Drug uptake [2]: 3.1 %ID
- Drug uptake [3]: 0.65 %ID
- Drug uptake [4]: 4.24 %ID
- Drug uptake [5]: 0.17 %ID
- Drug uptake [6]: 0.8 % ID/g
- Drug uptake [7]: 1.01 % ID/g
- Drug uptake [8]: 4.04 %ID
- Drug uptake [9]: 0.95 %ID
- Drug uptake [10]: 3.74 %ID
- Ratio [11]: 1.28
- Drug uptake [12]: 2.28 %ID
- Drug uptake [13]: 1.85 %ID
- Drug uptake [14]: 0.33 %ID
- Drug uptake [15]: 0.09 %ID
- Drug uptake [16]: 8.67 %ID
- Drug uptake [17]: 8.24 %ID
- Drug uptake [18]: 3.3 %ID
- Ratio [19]: 3.85
- Ratio [20]: 3.71
- Drug uptake [21]: 0.08 % ID/g
- logD [22]: 2.15
- Ratio [23]: 1.53
- Drug uptake [24]: 1.74 %ID
- Ratio [25]: 2.69
- Drug uptake [26]: 2.26 %ID
- Ratio [27]: 3.75
- Drug uptake [28]: 4.32 %ID
- Drug uptake [29]: 0.35 %ID
- Drug uptake [30]: 16.55 %ID
- Drug uptake [31]: 8.44 %ID
- Ratio [32]: 2.72
SMILES: CN(C)Cc1cc(OCC[18F])ccc1Sc1ccccc1N
